Experimental findings from ChEMBL document CHEMBL4680167, “Synthesis and SARs of dopamine derivatives as potential inhibitors of influenza virus PA endonuclease” (Eur J Med Chem, 2020) are described below.

Structures are written as SMILES.

In series [1] the test system is Influenza A virus. Nature of the series: Antiviral activity against Influenza A virus (A/WSN/1933(H1N1)) infected in dog MDCK cells assessed as reduction in virus-induced cytopathic effect incubated for 48 hrs by MTT assay. Format: functional, organism-based. An outline of the steps: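 MDCK cells (DMEM, 10% FBS, 37 °C, 5% CO2) were seeded overnight and infected with 100 TCID50 (MOI 3.5×10^-3) of A/WSN/33 for 1 h. Compounds were added at increasing concentrations and cells were cultured about 48 h in FBS-free medium with 0.6 µg/mL TPCK-trypsin. Read-out was MTT, formazan dissolved in DMSO, A570, with CPE checked by microscopy. Triplicates; EC50 is the concentration giving 50% cell protection.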
For orientation: Cytopathic effects are the visible damage that an infection or toxin causes in cultured cells.

Series [2] is described as follows: Cytotoxicity against dog MDCK cells assessed as reduction in cell viability incubated for 48 hrs by MTT assay. Format: cell-based, Canis lupus familiaris. In outline: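 Uninfected MDCK cells were seeded overnight, then exposed to increasing compound concentrations or 0.1% DMSO blank for 48 h. Viability was read by MTT; CC50 is the concentration killing 50% of cells.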
A general note: Tetrazolium assays rely on reduction of a dye to a coloured formazan, in cell work by metabolically active cells.

Series [3] is described as follows: Selectivity index, ratio of CC50 for dog MDCK cells to EC50 for Influenza A virus (A/WSN/1933(H1N1)) infected in dog MDCK cells. Format: toxicity, cell-based. The settings on record: read-out: Ratio CC50/EC50.
Series [4] can be described thus: Inhibition of recombinant Influenza A virus (A/USA:Huston/AA/1945 H1N1)) N-terminal His6-tagged PA endonuclease using 6FAM-TGGCAATATCAGCTCCACA-MGBN DNA probe as substrate by TR-FRET assay. In outline: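 Recombinant PA_N cleavage was followed by FRET on a TaqMan-like probe: 5'-FAM, 19 nucleotides, 3'-MGBNFQ quencher, excitation 492 nm. Cleavage frees FAM fluorescence. Percentage inhibition was plotted against log compound concentration; mean ± SD of eleven independent experiments.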

Series [5] in a line: (§1) Binding affinity to recombinant Influenza A virus (A/USA:Huston/AA/1945 H1N1)) N-terminal His6-tagged PA endonuclease assessed as dissociation constant by SPR analysis. An outline of the steps:
(§2)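 For SPR, compounds were printed in 5 repeats on a photo-cross-linker chip. The surface was primed with HBS-EP (10 mM HEPES pH 7.0, 150 mM NaCl, 3 mM EDTA, 0.005% P20), then with running buffer (PBS, 5% DMSO). PA_N at 10, 20, 40, 80 and 160 nM in running buffer was injected 600 s at 0.5 µL/s, followed by 360 s dissociation.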
In general terms: Surface plasmon resonance follows binding to a sensor surface in real time, without labels.

For series [6], the system named is Influenza A virus. The description is as §1. In outline: as §2

In the case of `Oc1ccc(CCNC(=S)Cc2ccc(O)c(O)c2)cc1O`, the EC50 stood at 7.01 µM in series [1] and 1.29 µM in series [4]. Besides, in series [2], the CC50 at 48 h was more than 200 µM. Moreover, in series [3], the selectivity ratio was more than 45.7.
With `O=C(NCCc1ccc(O)c(O)c1)c1ccc(O)c(O)c1`, the EC50 in series [1] came out at 10.2 µM. Besides, the CC50 at 48 h in series [2] amounted to 154 µM. For the same molecule, in series [3], the selectivity ratio was 15.
For `O=C(Cc1ccc(O)c(O)c1)OCCc1ccc(O)c(O)c1` [BLAPSIN A], the EC50 in series [1] is more than 30 µM.
For `O=C1c2cc(=O)ccn2N([C@@H]2c3ccccc3SCc3c2ccc(F)c3F)[C@@H]2COCCN12`, the equilibrium dissociation constant (Kd) in series [5] stood at 0.000208 µM.
As for `O=C(NCCc1ccc(O)c(O)c1)c1ccc(O)cc1`, the EC50 in series [1] was determined as 12.7 µM. For the same molecule, the CC50 at 48 h in series [2] is more than 200 µM. The selectivity ratio in series [3] is more than 25.2.
On to `O=C(NCCc1ccc(O)c(O)c1)c1cc(O)c(O)c(O)c1`, for which the EC50 in series [1] is more than 30 µM.
For the molecule `O=C(NCCc1ccc(O)c(O)c1)c1cccc(O)c1O`, the 50% effective concentration (EC50) in series [1] is more than 30 µM.
As for `O=C(CCc1ccc(O)c(O)c1)NCCc1ccc(O)c(O)c1`, the values for the EC50 in series [1] and in series [4] were 4.94 µM and 0.842 µM, respectively. Also, the CC50 at 48 h in series [2] was more than 200 µM. The selectivity ratio in series [3] was more than 64.8.
For `O=C(c1ccc(O)c(O)c1)N1CCc2cc(O)c(O)cc2C1`, in that order: 3.1 µM, 0.577 µM, 133 µM and 43.
`O=C(NCCc1ccc(O)c(O)c1)c1ccccc1O`: the EC50 in series [1] is more than 30 µM.
In the case of `O=C(Cc1ccc(O)c(O)c1)N1CCc2cc(O)c(O)cc2C1`, the EC50 worked out at 2.58 µM in series [1] and 0.489 µM in series [4]. The CC50 at 48 h in series [2] was found to be 151 µM. In addition, the selectivity ratio in series [3] worked out at 58.5. Moreover, in series [5], the Kd was determined as 0.0942 µM. For the same molecule, the Activity result in series [6] is “Dose-dependent effect”.
As to `O=C(CCc1ccc(O)c(O)c1)N1CCc2cc(O)c(O)cc2C1`, the EC50 in series [1] amounted to 18.6 µM. Moreover, the CC50 at 48 h in series [2] was 197 µM. Further, in series [3], the selectivity ratio was found to be 10.6.
In the case of `O=C(Cc1ccc(O)c(O)c1)NCCc1ccc(O)c(O)c1`, the EC50 in series [1] is 2.46 µM; in series [4] it was 0.312 µM. For the same molecule, in series [2], the CC50 at 48 h is more than 200 µM. The selectivity ratio in series [3] was more than 81.3. Moreover, the Kd in series [5] turned out to be 0.0263 µM. Besides, in series [6], the Activity entry is “Dose-dependent effect”.
With `O=C(NCCc1ccc(O)c(O)c1)c1cccc(O)c1`, the EC50 in series [1] was 13.1 µM. Further, the CC50 at 48 h in series [2] was more than 200 µM. Further, in series [3], the selectivity ratio was more than 15.3.
As for `O=C(O[C@@H]1Cc2c(O)cc(O)cc2O[C@@H]1c1cc(O)c(O)c(O)c1)c1cc(O)c(O)c(O)c1` [EPIGALOCATECHIN GALLATE], the results for the EC50 in series [1] and in series [4] were 28.9 µM and 6.45 µM, respectively. Moreover, the CC50 at 48 h in series [2] was more than 200 µM. The selectivity ratio in series [3] was more than 6.9. In series [5], the Kd was determined as 0.956 µM.
As for `CCC(CC)[C@H](NC(C)=O)[C@@H]1[C@H](O)[C@@H](C(=O)O)C[C@H]1NC(=N)N` [PERAMIVIR ANHYDROUS], in series [1], the EC50 was found to be 5.26 µM. Moreover, the CC50 at 48 h in series [2] is more than 200 µM. The selectivity ratio in series [3] is more than 38.

The term EC50 denotes the concentration needed to bring the measured effect to its halfway point. Broadly, the CC50 is the concentration giving 50% cytotoxicity. As usually defined, the Kd is the equilibrium constant for the complex coming apart.
